Source: ChEMBL document CHEMBL1649392, “Synthesis of substituted 3-amino-N-phenyl-1H-indazole-1-carboxamides endowed with antiproliferative activity” (Eur J Med Chem, 2011)

Key:
Assay type in all cases: functional
[1] = system: K562; assay: Antiproliferative activity against human K562 cells after 48 hrs by sulforhodamine B assay; details: K562, 48 h
Outline: (§1)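 NCI 60-cell-line panel covering nine cancer types (leukemia, non-small cell lung, colon, CNS, melanoma, ovarian, renal, prostate, breast). Compounds were first tested at a single dose, then in a five-dose screen (series starting 0.01, 0.1 …) if they met NCI threshold criteria. Reported per line: GI50 (molar concentration inhibiting 50% net growth), TGI (total growth inhibition) and LC50 (50% net cell death).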

[2] = system: MOLT-4; assay: Antiproliferative activity against human MOLT4 cells after 48 hrs by sulforhodamine B assay; details: MOLT-4, 48 h; outline: as §1
[3] = Antiproliferative activity against human […] cells after 48 hrs by sulforhodamine B assay; outline: as §1
[4] = system: A549; assay: Antiproliferative activity against human A549 cells after 48 hrs by sulforhodamine B assay; details: A549, 48 h; outline: as §1
[5] = system: EKVX; assay: Antiproliferative activity against human EKVX cells after 48 hrs by sulforhodamine B assay; outline: as §1
[6] = system: HOP-62; assay: Antiproliferative activity against human HOP62 cells after 48 hrs by sulforhodamine B assay; details: HOP-62, 48 h; outline: as §1
[7] = system: NCI-H226; assay: Antiproliferative activity against human NCI-H226 cells after 48 hrs by sulforhodamine B assay; details: NCI-H226, 48 h; outline: as §1
[8] = system: NCI-H23; assay: Antiproliferative activity against human NCI-H23 cells after 48 hrs by sulforhodamine B assay; details: NCI-H23, 48 h; outline: as §1
[9] = system: NCI-H460; assay: Antiproliferative activity against human NCI-H460 cells after 48 hrs by sulforhodamine B assay; details: NCI-H460, 48 h; outline: as §1
[10] = system: COLO 205; assay: Antiproliferative activity against human COLO205 cells after 48 hrs by sulforhodamine B assay; details: COLO 205, 48 h; outline: as §1
[11] = system: HCT-116; assay: Antiproliferative activity against human HCT116 cells after 48 hrs by sulforhodamine B assay; details: HCT-116, 48 h; outline: as §1
[12] = system: HCT-15; assay: Antiproliferative activity against human HCT15 cells after 48 hrs by sulforhodamine B assay; details: HCT-15, 48 h; outline: as §1
[13] = system: SW-620; assay: Antiproliferative activity against human SW620 cells after 48 hrs by sulforhodamine B assay; details: SW-620, 48 h
Outline: (§2)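 NCI 60-cell-line panel screen: single dose 10 µM first, then 5-dose testing (0.01, 0.1, … molar series). For each line, GI50 is the molar concentration giving 50% inhibition of net cell growth, TGI gives total inhibition of net growth, and LC50 gives 50% net cell death. Method follows the NCI DTP protocol.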

[14] = system: SF-268; assay: Antiproliferative activity against human SF268 cells after 48 hrs by sulforhodamine B assay; details: SF-268, 48 h; outline: as §1
[15] = system: SF-539; assay: Antiproliferative activity against human SF539 cells after 48 hrs by sulforhodamine B assay; details: SF-539, 48 h; outline: as §1
[16] = system: SNB-19; assay: Antiproliferative activity against human SNB19 cells after 48 hrs by sulforhodamine B assay; details: SNB-19, 48 h; outline: as §1
[17] = system: M14; assay: Antiproliferative activity against human M14 cells after 48 hrs by sulforhodamine B assay; details: M14, 48 h; outline: as §1
[18] = system: SK-MEL-2; assay: Antiproliferative activity against human SK-MEL-2 cells after 48 hrs by sulforhodamine B assay; details: SK-MEL-2, 48 h; outline: as §1
[19] = system: UACC-257; assay: Antiproliferative activity against human UACC257 cells after 48 hrs by sulforhodamine B assay; details: UACC-257, 48 h; outline: as §2
[20] = system: UACC-62; assay: Antiproliferative activity against human UACC62 cells after 48 hrs by sulforhodamine B assay; details: UACC-62, 48 h; outline: as §2
[21] = system: IGROV-1; assay: Antiproliferative activity against human IGROV1 cells after 48 hrs by sulforhodamine B assay; details: IGROV-1, 48 h; outline: as §1
[22] = system: OVCAR-3; assay: Antiproliferative activity against human OVCAR3 cells after 48 hrs by sulforhodamine B assay; details: OVCAR-3, 48 h; outline: as §1
[23] = system: OVCAR-4; assay: Antiproliferative activity against human OVCAR4 cells after 48 hrs by sulforhodamine B assay; details: OVCAR-4, 48 h; outline: as §1
[24] = system: OVCAR-5; assay: Antiproliferative activity against human OVCAR5 cells after 48 hrs by sulforhodamine B assay; details: OVCAR-5, 48 h; outline: as §1
[25] = system: OVCAR-8; assay: Antiproliferative activity against human OVCAR8 cells after 48 hrs by sulforhodamine B assay; details: OVCAR-8, 48 h; outline: as §1
[26] = system: SK-OV-3; assay: Antiproliferative activity against human SKOV3 cells after 48 hrs by sulforhodamine B assay; details: SK-OV-3, 48 h; outline: as §1
[27] = system: 786-0; assay: Antiproliferative activity against human 786-0 cells after 48 hrs by sulforhodamine B assay; details: 786-0, 48 h; outline: as §1
[28] = system: CAKI-1; assay: Antiproliferative activity against human Caki1 cells after 48 hrs by sulforhodamine B assay; details: CAKI-1, 48 h; outline: as §1
[29] = system: SN12C; assay: Antiproliferative activity against human SN12C cells after 48 hrs by sulforhodamine B assay; outline: as §1
[30] = system: PC-3; assay: Antiproliferative activity against human PC3 cells after 48 hrs by sulforhodamine B assay; details: PC-3, 48 h; outline: as §1
[31] = Antiproliferative activity against human Hs 578T cells after 48 hrs by sulforhodamine B assay; outline: as §1
[32] = read-out: LC50 (the source's name)

SMILES: Nc1ccc2c(c1)c(N)nn2C(=O)Nc1ccc(Cc2ccccc2)cc1
- GI50 [1]: 2.24 µM
- LC50 (concentration causing 50% net cell death) [1]: > 100 µM
- TGI [1]: 11.4 µM
- GI50 [2]: 4.48 µM
- TGI [2]: 24.3 µM
- CC50 [2, 32]: > 100 µM
- GI50 [3]: 5.14 µM
- TGI [3]: 35 µM
- CC50 [3, 32]: > 100 µM
- GI50 [4]: 6.58 µM
- TGI [4]: 57.1 µM
- CC50 [4, 32]: > 100 µM
- GI50 [5]: 14 µM
- TGI [5]: 36.7 µM
- CC50 [5, 32]: 96.1 µM
- GI50 [6]: 11.2 µM
- LC50 (concentration causing 50% net cell death) [6]: 65.3 µM
- TGI [6]: 27 µM
- GI50 [7]: 16.1 µM
- TGI [7]: 38.3 µM
- CC50 [7, 32]: 91.4 µM
- GI50 [8]: 16.9 µM
- TGI [8]: 39.5 µM
- CC50 [8, 32]: 92.4 µM
- GI50 [9]: 4.64 µM
- TGI [9]: 23.8 µM
- CC50 [9, 32]: > 100 µM
- GI50 [10]: 13.1 µM
- LC50 (concentration causing 50% net cell death) [10]: 53.9 µM
- TGI [10]: 26.5 µM
- GI50 [11]: 6.79 µM
- LC50 (concentration causing 50% net cell death) [11]: 50 µM
- TGI [11]: 20.8 µM
- GI50 [12]: 2.75 µM
- LC50 (concentration causing 50% net cell death) [12]: 50.5 µM
- TGI [12]: 14.2 µM
- GI50 [13]: 4.48 µM
- TGI [13]: 18.7 µM
- CC50 [13, 32]: 58.5 µM
- GI50 [14]: 13 µM
- TGI [14]: 30.7 µM
- CC50 [14, 32]: 72.5 µM
- GI50 [15]: 8.7 µM
- TGI [15]: 22.1 µM
- CC50 [15, 32]: 51.8 µM
- GI50 [16]: 13.9 µM
- TGI [16]: 27.3 µM
- CC50 [16, 32]: 53.6 µM
- GI50 [17]: 4.59 µM
- TGI [17]: 17.8 µM
- CC50 [17, 32]: 51.9 µM
- GI50 [18]: 26.1 µM
- TGI [18]: 48.5 µM
- CC50 [18, 32]: 90.1 µM
- GI50 [19]: 14.5 µM
- TGI [19]: 29.7 µM
- CC50 [19, 32]: 60.8 µM
- GI50 [20]: 2.9 µM
- TGI [20]: 12.6 µM
- CC50 [20, 32]: 39.3 µM
- GI50 [21]: 16.4 µM
- TGI [21]: 54.1 µM
- CC50 [21, 32]: > 100 µM
- GI50 [22]: 12.1 µM
- TGI [22]: 28.3 µM
- CC50 [22, 32]: 66.7 µM
- GI50 [23]: 8.29 µM
- TGI [23]: 24.1 µM
- CC50 [23, 32]: 63.2 µM
- GI50 [24]: 22.6 µM
- TGI [24]: 60.5 µM
- CC50 [24, 32]: > 100 µM
- GI50 [25]: 20.2 µM
- TGI [25]: > 100 µM
- CC50 [25, 32]: > 100 µM
- GI50 [26]: 15.3 µM
- TGI [26]: 37.7 µM
- CC50 [26, 32]: 92.8 µM
- GI50 [27]: 12.4 µM
- TGI [27]: 25.9 µM
- CC50 [27, 32]: 54.3 µM
- GI50 [28]: 4.3 µM
- TGI [28]: 26.8 µM
- CC50 [28, 32]: > 100 µM
- GI50 [29]: 13.4 µM
- TGI [29]: 30.9 µM
- CC50 [29, 32]: 71.1 µM
- GI50 [30]: 4.33 µM
- TGI [30]: 24 µM
- CC50 [30, 32]: 87 µM
- GI50 [31]: 17.3 µM
- TGI [31]: 43 µM
- CC50 [31, 32]: > 100 µM
